The results in this text go back to ChEMBL document CHEMBL4020800, “The design, synthesis, and anti-inflammatory evaluation of a drug-like library based on the natural product valerenic acid” (Bioorg Med Chem Lett, 2017).

Activity calls are given as the source filed them. No cut-off for these calls is given here.

The test system of one series is PBMC. As to the kind of experiment: Antiinflammatory activity in human PBMC assessed as inhibition of LPS-induced TNF-alpha production after 16 hrs by AlphaLisa assay. Type of series: functional, cell-based.
The subject of series [1] is Keratinocyte. As to the kind of experiment: Antiinflammatory activity in primary human […] keratinocytes assessed as inhibition of IL-17A/TNF-alpha induced IL-8 production at 10 uM preincubated for 2 hrs followed by cytokine addition measured after 72 hrs by HTRF assay relative to control. Type of series: functional.
Series [2] is described as follows: Cytotoxicity against primary human […] keratinocytes assessed as inhibition of cell viability at 10 uM preincubated for 2 hrs followed by cytokine addition measured after 72 hrs by PrestoBlue staining based fluorescence assay relative to control. Details: species or system Keratinocyte. The note with it: read-out: Imax.
The subject of series [3] is Keratinocyte. The experiment in a line: Antiinflammatory activity in primary human […] keratinocytes assessed as inhibition of IL-17A/TNF-alpha induced IL-8 production preincubated for 2 hrs followed by cytokine addition measured after 72 hrs by HTRF assay. In kind it is functional, cell-based. In outline: (§1)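 Primary human keratinocytes were stimulated with IL-17, and the inflammatory response was read as increased IL-8 secretion. Cell viability was measured in the same cells as a secondary readout to separate specific inhibition from cytotoxicity. Betamethasone served as the assay control. Maximal inhibition of IL-8 release or of viability was recorded alongside IC50 where calculated.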

Series [4] relates to Keratinocyte. As to the kind of experiment: Cytotoxicity against primary human […] keratinocytes assessed as inhibition of cell viability preincubated for 2 hrs followed by cytokine addition measured after 72 hrs by PrestoBlue staining based fluorescence assay. In outline: as §1
Setting [5] is: Homo sapiens, Keratinocyte, read-out: IC50.

For `CC1=C2[C@H](/C=C(\C)C(=O)NCCc3ccccc3)CC[C@@H](C)[C@H]2CC1`, the inhibition result in the series with PBMC is “inactive”. Further, the Imax with Keratinocyte [1] was determined as 64%. In addition, the inhibition at 72 h, 10 µM in series [2] was 11%. For the same molecule, the IC50 in the series with Keratinocyte [3] (setting [5]) is 7.5 µM; with Keratinocyte [4] (keratinocyte), “Not Active”.
On to `CC1=C2[C@H](/C=C(\C)C(=O)NCCN3CCOCC3)CC[C@@H](C)[C@H]2CC1`, for which the inhibition result with PBMC is “inactive”. Further, the Imax in the series on Keratinocyte [1] is 17%. Besides, the inhibition at 72 h, 10 µM in series [2] was 12%. Further, the IC50 result with Keratinocyte [3] (keratinocyte) and with Keratinocyte [4] (keratinocyte) was “Not Active” in each case.
As for `CC1=C2[C@H](/C=C(\C)C(=O)NCc3cccc(F)c3)CC[C@@H](C)[C@H]2CC1`, in the series with PBMC, the inhibition entry was “inactive”. Besides, the Imax with Keratinocyte [1] is given as 79%. Besides, the inhibition at 72 h, 10 µM in series [2] is 67%. For the same molecule, the IC50 in the series on Keratinocyte [3] (setting [5]) is 4.7 µM; in the series with Keratinocyte [4] (setting [5]), 9.6 µM.
For the molecule `CC1=C2[C@H](/C=C(\C)C(=O)O)CC[C@@H](C)[C@H]2CC1` [VALERENIC ACID], the inhibition result in the series on PBMC was “inactive”. In addition, the Imax with Keratinocyte [1] was determined as 4%. Besides, the inhibition at 72 h, 10 µM in series [2] worked out at 15%. Moreover, the IC50 result with Keratinocyte [4] (keratinocyte) is “Not Active”.
Turning to `C[C@H]1C[C@H]2[C@@H]3CCC4=CC(=O)C=C[C@]4(C)[C@@]3(F)[C@@H](O)C[C@]2(C)[C@@]1(O)C(=O)CO` [BETAMETHASONE], in the series with Keratinocyte [1], the Imax is 49%. The IC50 with Keratinocyte [4] (setting [5]) amounted to 0.3 µM.
With `CC1=C2[C@H](/C=C(\C)C(=O)NCc3ccccc3)CC[C@@H](C)[C@H]2CC1`, the inhibition entry in the series on PBMC was “inactive”. In the series on Keratinocyte [1], the Imax is reported as 84%. Also, the inhibition at 72 h, 10 µM in series [2] was 72%. Besides, the IC50 came to 2.9 µM in the series on Keratinocyte [3] (setting [5]) and 9 µM in the series with Keratinocyte [4] (setting [5]).
For `CC1=C2[C@H](/C=C(\C)C(=O)NCc3ccccc3F)CC[C@@H](C)[C@H]2CC1`, in that order: “inactive”, 85%, 72%, 2.8 µM and 8.7 µM.
On to `CC1=C2[C@H](/C=C(\C)C(=O)NCCC(C)C)CC[C@@H](C)[C@H]2CC1`, for which, in the series with PBMC, the inhibition entry was “inactive”. Further, the Imax with Keratinocyte [1] was determined as 22%. For the same molecule, the inhibition at 72 h, 10 µM in series [2] worked out at 9%. Moreover, the IC50 result in the series with Keratinocyte [3] (keratinocyte) and with Keratinocyte [4] (keratinocyte) was “Not Active” each time.
`CC1=C2[C@H](/C=C(\C)C(=O)NCCc3ccc(Br)cc3)CC[C@@H](C)[C@H]2CC1`: in the series on PBMC, the inhibition result was “inactive”. In addition, the Imax in the series with Keratinocyte [1] turned out to be 60%. In addition, in series [2], the inhibition at 72 h, 10 µM was determined as 24%. The IC50 is 8.3 µM in the series with Keratinocyte [3] (setting [5]) and “Not Active” in the series with Keratinocyte [4] (keratinocyte).
`CC1=C2[C@H](/C=C(\C)C(=O)NCc3ccc(F)cc3)CC[C@@H](C)[C@H]2CC1`: the inhibition entry in the series on PBMC was “inactive”. In the series with Keratinocyte [1], the Imax was 70%. Also, the inhibition at 72 h, 10 µM in series [2] turned out to be 61%. The results for the IC50 with Keratinocyte [3] (setting [5]) and in the series on Keratinocyte [4] (setting [5]) were 4.9 µM and 9.6 µM, respectively.
With `CC1=C2[C@H](/C=C(\C)C(=O)NCCc3ccccn3)CC[C@@H](C)[C@H]2CC1`, in the series with PBMC, the inhibition result is “inactive”. Also, the Imax in the series on Keratinocyte [1] worked out at 14%. The inhibition at 72 h, 10 µM in series [2] was determined as 20%. Also, the concentration for half-maximal inhibition (IC50) result in the series on Keratinocyte [3] (keratinocyte) and in the series on Keratinocyte [4] (keratinocyte) was “Not Active” in each case.
Consider `CC1=C2[C@H](/C=C(\C)C(=O)NCCc3ccc(F)cc3)CC[C@@H](C)[C@H]2CC1`, for which the inhibition entry with PBMC was “inactive”. Also, the Imax in the series with Keratinocyte [1] is recorded as 44%. Further, the inhibition at 72 h, 10 µM in series [2] came to 17%. In addition, the IC50 result in the series on Keratinocyte [3] (keratinocyte) and with Keratinocyte [4] (keratinocyte) was “Not Active” each time.
As for `COCCNC(=O)/C(C)=C/[C@@H]1CC[C@@H](C)[C@H]2CCC(C)=C12`, in the series with PBMC, the inhibition result was “inactive”. Further, the Imax in the series on Keratinocyte [1] is given as 30%. Also, the inhibition at 72 h, 10 µM in series [2] is 7%. The IC50 result in the series with Keratinocyte [3] (keratinocyte) and with Keratinocyte [4] (keratinocyte) was “Not Active” each time.
